Reference: ChEMBL document CHEMBL2331286 (ACS Med Chem Lett, 2013)
Calls of active or inactive are those of the source. The calls are words filed in the database; no cut-off is given here.

Columns and labels:
[1] = Blood clearance in iv dosed dog; assay type: ADME, organism-based, Canis lupus familiaris
[2] = Intrinsic clearance in dog liver microsome at 10 uM after 30 mins by LC/MS analysis; assay type: ADME, Canis lupus familiaris; conditions: microsomes, 0.5 h
Rattus norvegicus = experiment: Dose-normalized AUC in po dosed rat; assay type: ADME, organism-based; conditions: in vivo
Rhesus monkey = experiment: Dose-normalized AUC in po dosed monkey; assay type: ADME, organism-based, Macaca mulatta; conditions: in vivo
Liver microsomes = experiment: Intrinsic clearance in rat liver microsome; assay type: ADME
[3] = Intrinsic clearance in monkey liver microsome; assay type: ADME, Macaca mulatta; conditions: rhesus monkey, microsomes
[4] = target: T1, Serine/threonine-protein kinase B-raf (Homo sapiens, UniProt P15056, V600E); experiment: Inhibition of B-Raf V600E mutant in human SK-MEL-28 cells assessed as decrease in ERK phosphorylation incubated for 1 hr by immunoassay; assay type: cell-based
[5] = Oral bioavailability in monkey; assay type: ADME, organism-based, Macaca mulatta; conditions: rhesus monkey, in vivo
SK-MEL-28 = experiment: Inhibition of B-Raf V600E mutant-driven SK-MEL-28 cell proliferation after 72 hrs by CellTiter-Glo luminescent assay; assay type: functional, cell-based; conditions: Homo sapiens, SK-MEL-28, 72 h
[6] = Oral bioavailability in dog; assay type: ADME, organism-based, Canis lupus familiaris; conditions: in vivo
[7] = Oral bioavailability in rat; assay type: ADME, organism-based; conditions: in vivo
[8] = Blood clearance in iv dosed monkey; assay type: ADME, organism-based, Macaca mulatta; conditions: rhesus monkey
[9] = target: T1, Serine/threonine-protein kinase B-raf; experiment: Inhibition of N-terminal His tagged B-Raf V600E mutant (unknown origin) expressed in baculovirus infected insect cells co-expressing CDC37 assessed as decrease in biotinylated-MEK protein phosphorylation by AlphaScreen assay
Canis familiaris = experiment: Dose-normalized AUC in po dosed dog; assay type: ADME, organism-based, Canis lupus familiaris; conditions: in vivo
[10] = Blood clearance in iv dosed rat; assay type: ADME, organism-based
HFF = experiment: Inhibition of proliferation of human HFF cells harboring wild type B-Raf; assay type: cell-based
COLO 205 = experiment: Inhibition of human COLO205 cell proliferation; assay type: functional, cell-based
Mus musculus [11] = experiment: In vivo inhibition of B-Raf V600E mutant-mediated ERK1/2 phosphorylation in tumor of CD1 nu/nu mouse bearing B-Raf V600E mutant harboring human A375P-F11 cells at =< 30 mg/kg, po administered as a single dose measured after 24 hrs by duplex ELISA; assay type: functional, organism-based; set-up: dose 30 mg/kg
In short: (§1)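 A375P-F11 xenografts in nude mice, oral gavage dosing in 0.5% HPMC/0.2% Tween-80 water pH 8.0. Tumors homogenized in Tris pH 7.5 lysis buffer with EDTA, EGTA, Triton X-100, SDS, phosphatase inhibitors, kept on ice; spun 14,000 rpm 15 min 4°C, flash frozen. Total and phospho-ERK1/2 measured by duplex electrochemiluminescent ELISA.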

Mus musculus [12] = experiment: In vivo inhibition of B-Raf V600E mutant-mediated ERK1/2 phosphorylation in tumor of CD1 nu/nu mouse bearing B-Raf V600E mutant harboring human A375P-F11 cells at => 3 mg/kg, po administered as single dose measured after 2 to 6 hrs by duplex ELISA; assay type: functional; in short: as §1
Mus musculus [13] = experiment: In vivo inhibition of B-Raf V600E mutant-mediated ERK1/2 phosphorylation in tumor of po dosed CD1 nu/nu mouse bearing B-Raf V600E mutant harboring human A375P-F11 cells administered as single dose by duplex ELISA; assay type: functional, organism-based; in short: as §1
A375P-F11 = experiment: Antitumor activity against B-Raf V600E mutant harboring human A375P-F11 cells xenografted in po dosed CD1 nu/nu mouse assessed as tumor growth inhibition administered qd for 14 days by Vernier caliper; assay type: functional, organism-based
In short: (§2)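 A375P-F11 (single-cell clone of A375P selected by limiting dilution) grown as xenografts in nude mice; daily oral gavage started at ~150-200 mm3 tumors, vehicle 0.5% HPMC + 0.2% Tween-80 in water pH 8.0, 0.2 mL/20 g. Calipers twice weekly; volume = length x width² x 0.5; mean volume, n=7-8 mice/group. Complete regression = >93% volume decrease for ≥1 week.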

[14] = Antitumor activity against B-Raf V600E mutant harboring human A375P-F11 cells xenografted in CD1 nu/nu mouse assessed as tumor growth inhibition at 100 mg/kg, po qd for 14 days by Vernier caliper; assay type: functional; conditions: A375P-F11, 336 h, read-out: GI; in short: as §2
TGF-beta receptor type-1 = target: T2, TGF-beta receptor type-1 (Homo sapiens, UniProt P36897); experiment: Inhibition of Alk5 in TGF-beta-stimulated human HepG2 cells assessed as decrease in Smad2 phosphorylation treated for 45 mins prior to TGF-beta stimulation measured after 60 mins by odyssey blot scanner analysis; assay type: cell-based
T2 sequence (P36897 whole entry): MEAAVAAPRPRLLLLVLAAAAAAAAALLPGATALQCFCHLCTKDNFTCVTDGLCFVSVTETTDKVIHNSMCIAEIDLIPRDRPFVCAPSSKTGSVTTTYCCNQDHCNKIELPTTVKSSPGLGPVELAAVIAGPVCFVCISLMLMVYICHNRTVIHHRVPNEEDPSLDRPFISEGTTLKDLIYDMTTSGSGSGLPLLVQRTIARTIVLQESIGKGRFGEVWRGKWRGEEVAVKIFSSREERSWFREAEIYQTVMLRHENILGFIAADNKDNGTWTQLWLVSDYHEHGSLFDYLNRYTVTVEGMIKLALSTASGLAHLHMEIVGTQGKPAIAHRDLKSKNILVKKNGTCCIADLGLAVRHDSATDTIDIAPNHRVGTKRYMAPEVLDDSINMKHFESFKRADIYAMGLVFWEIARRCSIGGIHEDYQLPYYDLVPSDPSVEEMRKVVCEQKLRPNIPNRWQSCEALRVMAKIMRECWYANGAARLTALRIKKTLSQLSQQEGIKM
In short: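 HepG2 cells seeded at 500,000 cells/well, adhered overnight at 37°C/5% CO2 in BME+10% serum; compound added in serum-free medium for 45 min, then stimulated with 1 ng/ml TGF-β for 60 min.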

Mus musculus [15] = experiment: Toxicity in CD1 nu/nu mouse bearing B-Raf V600E mutant harboring human A375P-F11 cells assessed as changes in body weight at 0.1 to 100 mg/kg, po qd for 14 days; assay type: organism-based; set-up: dose 0.1-100 mg/kg, route oral; conditions: in vivo, 336 h

T1 sequence (P15056 2-766 V600E limits assumed): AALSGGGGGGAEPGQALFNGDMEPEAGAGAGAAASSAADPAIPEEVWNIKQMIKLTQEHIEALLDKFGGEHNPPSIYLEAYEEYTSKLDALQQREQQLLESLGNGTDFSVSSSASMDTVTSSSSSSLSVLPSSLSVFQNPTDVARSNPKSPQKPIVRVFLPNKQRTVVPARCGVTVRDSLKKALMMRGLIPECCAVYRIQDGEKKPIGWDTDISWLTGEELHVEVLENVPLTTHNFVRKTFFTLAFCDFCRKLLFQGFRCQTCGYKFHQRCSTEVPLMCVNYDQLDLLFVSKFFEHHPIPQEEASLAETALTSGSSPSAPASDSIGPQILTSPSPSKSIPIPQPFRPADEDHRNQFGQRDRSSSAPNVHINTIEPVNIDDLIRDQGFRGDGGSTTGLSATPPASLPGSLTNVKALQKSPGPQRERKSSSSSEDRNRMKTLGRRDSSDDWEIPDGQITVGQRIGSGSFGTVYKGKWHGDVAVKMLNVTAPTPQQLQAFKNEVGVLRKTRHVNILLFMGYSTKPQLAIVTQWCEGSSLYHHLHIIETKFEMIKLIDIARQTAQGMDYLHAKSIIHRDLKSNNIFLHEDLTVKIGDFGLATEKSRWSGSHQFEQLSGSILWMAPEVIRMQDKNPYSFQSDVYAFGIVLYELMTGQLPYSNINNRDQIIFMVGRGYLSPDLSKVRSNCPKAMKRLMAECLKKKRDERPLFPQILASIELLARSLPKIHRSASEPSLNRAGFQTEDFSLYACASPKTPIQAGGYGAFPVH

Structure (SMILES)	AUC/dose (Rattus norvegicus) [ng·h/mL/mg/kg]	IC50 [4] [nM]	IC50 [9] [nM]	AUC/dose (Canis familiaris) [ng·h/mL/mg/kg]	also measured
CC(C)c1nc(-c2cccc(NS(=O)(=O)c3c(F)cccc3F)c2F)c(-c2ccnc(Nc3ccc(N4CCOCC4)nc3)n2)s1	1748	23	3.8	42	clearance [1]: 38 mL/min/kg; CLH [2]: 53 mL/min/g; AUC/dose (Rhesus monkey): 23 ng·h/mL/mg/kg; CLH (Liver microsomes): 9 mL/min/g; CLH [3]: 8 mL/min/g; bioavailability [5]: 5%; IC50 (SK-MEL-28): 48 nM; bioavailability [6]: 10%; bioavailability [7]: 85%; clearance [8]: 39 mL/min/kg; clearance [10]: 9 mL/min/kg
CC(C)c1nc(-c2cccc(NS(=O)(=O)c3c(F)cccc3F)c2)c(-c2ccnc(N)n2)s1	23	78	40		
CC(C)c1nc(-c2ccc(F)c(NS(=O)(=O)c3c(F)cccc3F)c2)c(-c2ccnc(NCCS(C)(=O)=O)n2)s1	1024	51	13	43	
CC(C)c1nc(-c2ccc(F)c(NS(=O)(=O)c3cccc(F)c3)c2)c(-c2ccnc(N)n2)s1		2560	536		
CC(C)c1nc(-c2cccc(NS(=O)(=O)c3cccc(F)c3)c2)c(-c2ccnc(NCCCN(C)C)n2)s1		73	28		
CC(C)c1nc(-c2cccc(NS(=O)(=O)c3c(F)cccc3F)c2F)c(-c2ccnc(NCCS(C)(=O)=O)n2)s1	125	7	0.3	68	
CC(C)(C)c1nc(-c2cccc(NS(=O)(=O)c3cc(F)ccc3F)c2)c(-c2ccnc(N)n2)s1	27	7	8		
CC(C)c1nc(-c2cccc(NS(=O)(=O)c3c(F)cccc3F)c2)c(-c2ccnc(NCCS(C)(=O)=O)n2)s1	34	4	1		
CC(C)(C)c1nc(-c2cccc(NS(=O)(=O)c3c(F)cccc3F)c2F)c(-c2ccnc(N)n2)s1 [DABRAFENIB]	729			3754	clearance [1]: 4 mL/min/kg; IC50 (HFF): 3000 nM; IC50 (COLO 205): 7 nM; inhibition (Mus musculus [11]): inactive; IC50 (SK-MEL-28): 3 nM; inhibition in vivo at 3 mg/kg (Mus musculus [12]): > 50%; inhibition (Mus musculus [13]): Dose-dependent effect; growth inhibition (GI) (A375P-F11): Dose-dependent effect; inhibition in vivo at 100 mg/kg [14]: 50%; IC50 (TGF-beta receptor type-1): 3700 nM; Activity (Mus musculus [15]): Non-toxic; clearance [10]: 18 mL/min/kg
CC(C)c1nc(-c2cccc(NS(=O)(=O)c3cccc(F)c3)c2)c(-c2ccnc(NCC(N)=O)n2)s1	6	26	11		
CC(C)c1nc(-c2cccc(NS(=O)(=O)c3cccc(F)c3)c2)c(-c2ccnc(NC3CC3)n2)s1	16	28	32		
CC(C)(C)c1nc(-c2ccc(F)c(NS(=O)(=O)c3c(F)cccc3F)c2)c(-c2ccnc(NCCS(C)(=O)=O)n2)s1	1373	11	13		
